Reference: ChEMBL document CHEMBL4422701, “Jatrophane Diterpenoids from Euphorbia glomerulans” (J Nat Prod, 2019)

Experiments:
NCI/ADR-RES = test: Cytotoxicity in doxorubicin-resistant human MCF7/ADR cells assessed as reduction in cell viability incubated for 48 hrs by MTT assay; format: cell-based
How it was run: (§1)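 Cells grown in RPMI-1640 with 10% heat-inactivated FBS at 37 °C, 5% CO2. Compounds were dissolved in DMSO and given as serial dilutions to cells seeded at 5 × 10^3 per well in log phase, for 48 h. MTT (5 mg/mL) was then added for 4 h, formazan dissolved in DMSO, and absorbance read at 570 nm.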

MCF7 = test: Cytotoxicity in human MCF7 cells assessed as reduction in cell viability incubated for 48 hrs by MTT assay; format: cell-based; conditions: MCF7, 48 h; how it was run: as §1

SMILES | IC50 (NCI/ADR-RES) [µM] | IC50 (MCF7) [µM]
C=C1[C@H](O)[C@H]2[C@@H](OC(=O)c3ccccc3)[C@](C)(OC(C)=O)C[C@]2(O)[C@H](OC(C)=O)[C@@H](C)/C=C/C(C)(C)C(=O)[C@H](OC(C)=O)[C@H]1OC(C)=O | > 100 | > 100
C=C1[C@H](O)[C@H]2[C@@H](OC(=O)c3ccccc3)[C@](C)(O)C[C@]2(O)[C@H](OC(C)=O)[C@@H](C)/C=C/C(C)(C)C(=O)[C@H](OC(C)=O)[C@H]1OC(=O)c1ccccc1 | > 100 | > 100
C=C1[C@H](OC(C)=O)[C@H]2[C@@H](OC(=O)c3ccccc3)[C@](C)(O)C[C@]2(O)C(=O)[C@@H](C)/C=C/C(C)(C)C(=O)[C@H](OC(=O)C(C)C)[C@H]1OC(C)=O | > 100 | > 100
C=C1[C@H](OC(C)=O)CC(=O)C(C)(C)/C=C/[C@H](C)C(=O)[C@@]2(OC(C)=O)C[C@H](C)[C@H](OC(=O)c3ccccc3)[C@@H]2[C@H]1OC(C)=O | 39.3 | 51.1
C=C1[C@H](OC(C)=O)CC(=O)C(C)(C)/C=C/[C@H](C)C(=O)[C@@]2(OC(C)=O)C[C@H](C)[C@H](OC(C)=O)[C@@H]2[C@H]1OC(=O)c1ccccc1 | > 100 | > 100
C=C1[C@H](OC(C)=O)[C@H]2[C@@H](OC(=O)c3ccccc3)[C@](C)(OC(C)=O)C[C@]2(O)C(=O)[C@@H](C)/C=C/C(C)(C)C(=O)[C@H](OC(C)=O)[C@H]1OC(=O)C(C)C | > 100 | > 100
C=C1[C@H](OC(C)=O)[C@H]2[C@@H](OC(=O)c3ccccc3)[C@@H](C)C[C@]2(OC(C)=O)C(=O)[C@@H](C)/C=C/C(C)(C)C(=O)[C@H](O)[C@H]1OC(C)=O | > 100 | > 100
C=C1[C@H](OC(C)=O)[C@H]2[C@@H](OC(=O)c3ccccc3)[C@@H](C)C[C@]2(OC(C)=O)C(=O)[C@@H](C)/C=C/C(C)(C)C(=O)[C@H](OC(C)=O)[C@H]1OC(C)=O | > 100 | > 100
C=C1[C@H](OC(=O)c2ccccc2)[C@H]2[C@@H](OC(C)=O)[C@@H](C)C[C@]2(OC(C)=O)C(=O)[C@@H](C)/C=C/C(C)(C)C(=O)[C@H](O)[C@H]1OC(C)=O | > 100 | > 100
C=C1[C@H](OC(=O)c2ccccc2)[C@H]2[C@@H](OC(C)=O)[C@@H](C)C[C@]2(OC(C)=O)C(=O)[C@@H](C)/C=C/C(C)(C)C(=O)[C@H](OC(=O)c2ccccc2)[C@H]1OC(C)=O | > 100 | > 100
C=C1[C@H](OC(=O)c2ccccc2)[C@@H](OC(C)=O)[C@@H](OC(C)=O)C(C)(C)/C=C/[C@H](C)C(=O)[C@@]2(OC(C)=O)C[C@H](C)[C@H](OC(=O)c3ccccc3)[C@@H]2[C@H]1OC(C)=O | > 100 | > 100
C=C1[C@H](OC(C)=O)[C@H]2[C@@H](OC(=O)c3ccccc3)[C@@H](C)C[C@]2(OC(C)=O)C(=O)[C@@H](C)/C=C/C(C)(C)C(=O)[C@H](O)[C@H]1OC(=O)c1ccccc1 | > 100 | > 100
C=C1[C@H](OC(C)=O)[C@H]2[C@@H](OC(=O)c3ccccc3)[C@](C)(O)C[C@]2(O)C(=O)[C@@H](C)/C=C/C(C)(C)C(=O)[C@H](OC(C)=O)[C@H]1OC(=O)c1ccccc1 | > 100 | > 100
C=C1[C@H](OC(C)=O)[C@H]2[C@@H](OC(=O)c3ccccc3)[C@](C)(OC(C)=O)C[C@]2(O)C(=O)[C@@H](C)/C=C/C(C)(C)C(=O)[C@H](OC(=O)C(C)C)[C@H]1OC(C)=O | > 100 | 50.2
C=C1[C@H](OC(C)=O)[C@H]2[C@@H](OC(=O)c3ccccc3)[C@@H](C)C[C@]2(O)C(=O)[C@@H](C)/C=C/C(C)(C)C(=O)[C@H](O)[C@H]1OC(C)=O | > 100 | > 100
C=C1[C@H](OC(C)=O)[C@H]2[C@@H](OC(=O)c3ccccc3)[C@@H](C)C[C@]2(OC(C)=O)C(=O)[C@@H](C)/C=C/C(C)(C)C(=O)[C@H](OC(C)=O)[C@H]1OC(=O)c1ccccc1 | > 100 | > 100
C=C1[C@H](OC(C)=O)[C@H]2[C@@H](OC(=O)CC(C)=O)[C@@H](C)C[C@]2(O)C(=O)[C@@H](C)/C=C/C(C)(C)C(=O)[C@H](OC(C)=O)[C@H]1OC(=O)c1ccccc1 | > 100 | > 100
COc1cccc2c1C(=O)c1c(O)c3c(c(O)c1C2=O)C[C@@](O)(C(=O)CO)C[C@@H]3O[C@H]1C[C@H](N)[C@H](O)[C@H](C)O1 [DOXORUBICIN] | 64.8 | –
